Source: PubChem BioAssay (The Scripps Research Institute Molecular Screening Center)
Tb MetRS inh – Trypanosoma brucei MetRS inhibition | AID 624268 | purified T. brucei MetRS, ATP depletion, Kinase-Glo luminescence | inhibition, % at 11.9 µM | actives 0.4% (n = 360,000);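 active = inhibition above a per-plate cutoff of the control wells' mean inhibition plus 3 SD, cut at about 5.5% in these data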;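 also: 0% = DMSO wells median and 100% = median of wells with control inhibitor compound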
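Material – parasite MetRS enzyme · Medium – HEPES-MgCl2-KCl buffer plus DTT, spermine, BSA, pyrophosphatase · Reagent – ATP, methionine and E. coli bulk tRNA substrates · Times – 15 min enzyme-compound preincubation, 2 h reaction, 10 min detection, 25 °C · Measured by – luminescence of leftover ATP · Evaluation – percent inhibition relative to median high and low control wells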
PLCb3 inh – PLC-beta3 (human) inhibition, primary screen; Q01970; Purified PLC-beta3, fluorogenic substrate, fluorescence; inhibition, % at 12.2 µM; actives 0.18% (n = 370,000); AID 720704; in the data active = inhibition above about 11%;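 also: 0% = median of compound wells on plate and 100% = full blocker control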
PLC-gamma1 inh – inhibitors of human phospholipase C gamma1. P19174. inhibition, % at 12.2 µM. purified PLC-gamma1, fluorogenic substrate, fluorescence. actives 0.84% (n = 370,000); in the data active = inhibition above about 9.5%
ADAM17 inh – ADAM17 inhibition, QFRET primary screen; inhibition, % at 6.95 µM; P78536; recombinant ADAM17, EDANS/DABCYL FRET peptide cleavage; actives 0.83% (n = 370,000);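 active = inhibition above the mean of compounds lying between control limits plus 3 SD, set per campaign, cut at about 8.5% in these data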;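 also: 0% = DMSO-only wells as the low control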
ADAM10 inh – ADAM10 inhibition, QFRET primary screen; actives 0.62% (n = 370,000); inhibition, % at 7 µM; O14672; recombinant ADAM10, EDANS/DABCYL FRET peptide cleavage, 3 h;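 active = inhibition above a per-campaign cutoff equal to the mean of compounds falling between control-based bounds plus 3 SD, cut at about 20% in these data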;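 also: 0% = DMSO wells while the 100% control is not disclosed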
Target sequence (O14672 214-748 limits assumed): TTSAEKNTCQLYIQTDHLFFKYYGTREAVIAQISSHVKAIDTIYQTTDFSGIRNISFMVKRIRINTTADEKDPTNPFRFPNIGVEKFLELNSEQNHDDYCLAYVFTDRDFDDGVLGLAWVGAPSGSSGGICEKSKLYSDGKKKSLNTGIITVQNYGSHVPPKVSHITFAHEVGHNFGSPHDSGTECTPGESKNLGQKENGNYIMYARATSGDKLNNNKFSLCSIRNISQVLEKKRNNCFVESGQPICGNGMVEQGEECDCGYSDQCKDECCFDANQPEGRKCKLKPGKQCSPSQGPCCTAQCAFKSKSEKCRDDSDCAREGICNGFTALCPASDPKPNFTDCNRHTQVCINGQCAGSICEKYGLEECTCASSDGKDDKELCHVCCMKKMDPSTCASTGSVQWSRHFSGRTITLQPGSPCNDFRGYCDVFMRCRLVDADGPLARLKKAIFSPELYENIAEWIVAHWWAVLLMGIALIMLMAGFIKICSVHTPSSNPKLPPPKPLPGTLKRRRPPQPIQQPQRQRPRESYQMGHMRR
ADAM10 confirm – human ADAM10 inhibition, confirmation | AID 743208 | inhibition, % at 6.95 µM | ADAM10 QFRET peptide cleavage, EDANS fluorescence | shares compounds with ADAM10 inh | actives 1% (n = 2,100);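 active = inhibition above about 20% chosen separately for each screening run, limit read from the data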;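 also: 0% = DMSO wells and 100% = marimastat wells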
ADAM17 ctr – ADAM17 inhibition, counter-screen for ADAM10 exosite hits. ADAM17 QFRET peptide cleavage, EDANS fluorescence. shares compounds with ADAM10 inh. actives 0.5% (n = 2,100). inhibition, % at 6.95 µM;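 active = mean triplicate inhibition above the solvent-only control wells' mean plus 3 SD, cut at about 12% in these data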;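 also: 0% = DMSO wells and 100% = marimastat wells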
ADAM10 counter – counter-screen for ADAM17 exosite inhibitors: inhibitors of human ADAM10; shares compounds with ADAM17 inh; recombinant ADAM10, EDANS/DABCYL FRET peptide cleavage, 3 h; inhibition, % at 6.95 µM; actives 47% (n = 2,900); AID 743256;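 active = mean inhibition over the triplicate runs exceeds the activity threshold set in the earlier primary screen, cut at about 20% in these data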;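 also: 0% = DMSO wells and 100% = marimastat wells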
ADAM17 confirm – human ADAM17 inhibition, confirmation. shares compounds with ADAM17 inh. recombinant ADAM17, EDANS/DABCYL QFRET peptide cleavage. inhibition, % at 6.95 µM. actives 65% (n = 2,900). AID 743257;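 active = mean inhibition across replicates above the hit cutoff set in the primary screen, cut at about 8.5% in these data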;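 also: 0% = DMSO wells and 100% = marimastat wells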
An asterisk follows results filed as active; / = no result shown. Compounds with a hit are over-represented: about 2.3% of the library has one in this group of screens.

SMILES	Tb MetRS inh	PLCb3 inh	PLC-gamma1 inh	ADAM17 inh	ADAM10 inh	ADAM10 confirm	ADAM17 ctr	ADAM10 counter	ADAM17 confirm
Cc1ccccc1S(=O)(=O)Cc1ccc(C(=O)N2CCN(c3cccc(C)c3C)CC2)o1	-1	-3	8	9.0*	22*	5	1	18	12*
Cc1cccc(NC(=O)c2ncn3c2C(=O)N[C@@H](C)C3)c1	0	1	-4	-1	-3	/	/	/	/
O=C(Nc1ccccc1)OCC1COC(c2ccccc2)(c2ccccc2)O1 (configuration not stated)	0	-13	7	11*	25*	9	3	24*	12*
COc1ccc(N(CC(=O)O)S(=O)(=O)c2ccc(C)cc2)cc1Cl	-2	0	1	1	2	/	/	/	/
Cc1ccccc1OCC(=O)NCCc1nc2ccccc2[nH]1	2	0	4	-1	4	/	/	/	/
COc1ccccc1C(=O)NCC(=O)OCC(=O)Nc1ccc2[nH]c(=O)[nH]c2c1	0	-2	-1	-7	-18	/	/	/	/
O=C(c1cccs1)N1CCc2c([nH]c3ccccc23)C1c1ccccn1 (configuration not stated)	2	-3	-6	1	4	/	/	/	/
O=C(N[C@@H](Cc1cccnc1)C(=O)N1CCC[C@H]1C(=O)NC1CCCC1)C1CC1	/	2	0	-7	-12	/	/	/	/
CCCc1nc2ccccc2c(C(=O)OC(C)C(=O)NCc2ccc3c(c2)OCO3)c1CC (configuration not stated)	0	0	3	10*	27*	3	1	25*	12*
N#CC1=C(N)NC(SCc2ccc(Br)cc2)=C(C#N)C12CCCCC2	1	0	-1	8	25*	9	2	/	/
O=C(OC(c1ccc(NS(=O)(=O)c2ccccc2)cc1)(C(F)(F)F)C(F)(F)F)c1ccccc1	0	3	2	13*	32*	4	2	36*	18*
COc1ccc(CNc2nc3ccccc3n2C)c(O)c1	3	4	3	-2	14	/	/	/	/
O=C(CSc1nc2ccccc2[nH]1)Nc1nc(-c2cccc(Br)c2)cs1	0	-9	-5	23*	50*	23*	7	40*	24*
CN(Cc1ccccc1)C(=O)c1ccc(NC(=O)Cc2cccc(NC(=O)C3CCCN(C(=O)CCc4ccccc4)C3)c2)cc1 (configuration not stated)	0	3	8	14*	24*	3	2	24*	14*
COC(=O)CC1OCC=C2CN3CCC45C6=CC(=O)C(=O)C([N+](=O)[O-])=C6NC4C1C2CC35 (configuration not stated)	0	-4	3	-5	-20	/	/	/	/
COc1cccc(C(=O)NC(=S)Nc2ccc(N3CCCC3)cc2)c1	-1	-2	-2	12*	32*	6	2	14	11*
Cn1c(COc2ccccc2)nnc1SCc1nc2ccccc2[nH]1	1	-16	-13	-14	-32	/	/	/	/
COc1ccc(NC(=S)Nc2nc(CC(=O)Nc3ccccc3OC)cs2)cc1	1	1	4	9.3*	24*	8	2	17	14*
CCCCN1C(=O)C(CC(=O)NC2CCCCC2)CC(C(=O)N(C)C)=C1C (configuration not stated)	0	0	1	-7	-15	/	/	/	/
CN(C)CCCNC(=O)/C(=C\C=C\c1ccccc1)NC(=O)c1ccc([N+](=O)[O-])cc1	1	-2	3	-1	-5	/	/	/	/
O=C(Nc1ccccc1)c1cc(C2CCCCN2C(=O)OCCF)on1 (configuration not stated)	0	1	1	-6	-6	/	/	/	/
COc1cc(/C=N\NC(=O)c2ccc(Cl)cc2)ccc1Oc1ccc([N+](=O)[O-])cn1	0	0	5	11*	24*	4	1	15	8
